Calls of active or inactive are those of the source.
Key:
[1] = biological target: Transcription initiation factor TFIID subunit 1 (Homo sapiens) (UniProt P21675); experiment: Binding affinity to human partial length TAF1 bromodomain 2 (D1521 to D1656 residues) expressed in bacterial expression system at 1 uM by BROMOscan assay
How it was run: (§1)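 BROMOscan bromodomain cross-screen run by an outside service, compound at 1 µM against 32 recombinant bromodomains. Binding given as percent of control.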

[2] = biological target: Serine/threonine-protein kinase Nek2 (Homo sapiens) (UniProt P51955); experiment: Inhibition of recombinant full-length human NEK2 at 10 uM using myelin basic protein as substrate measured after 40 mins in presence of [gamma33P]ATP by scintillation counting method
[3] = test system: Serine/threonine-protein kinase Chk2 (Homo sapiens), O96017 [I157T]; experiment: Inhibition of recombinant human CHK2 I157T mutant (5 to end residues) at 10 uM using KKKVSRSGLYRSPSMPENLNRPR as substrate measured after 40 mins in presence of [gamma33P]ATP by scintillation counting method
Serine/threonine-protein kinase Chk2 (Homo sapiens), O96017 [I157T], sequence (O96017 whole entry I157T): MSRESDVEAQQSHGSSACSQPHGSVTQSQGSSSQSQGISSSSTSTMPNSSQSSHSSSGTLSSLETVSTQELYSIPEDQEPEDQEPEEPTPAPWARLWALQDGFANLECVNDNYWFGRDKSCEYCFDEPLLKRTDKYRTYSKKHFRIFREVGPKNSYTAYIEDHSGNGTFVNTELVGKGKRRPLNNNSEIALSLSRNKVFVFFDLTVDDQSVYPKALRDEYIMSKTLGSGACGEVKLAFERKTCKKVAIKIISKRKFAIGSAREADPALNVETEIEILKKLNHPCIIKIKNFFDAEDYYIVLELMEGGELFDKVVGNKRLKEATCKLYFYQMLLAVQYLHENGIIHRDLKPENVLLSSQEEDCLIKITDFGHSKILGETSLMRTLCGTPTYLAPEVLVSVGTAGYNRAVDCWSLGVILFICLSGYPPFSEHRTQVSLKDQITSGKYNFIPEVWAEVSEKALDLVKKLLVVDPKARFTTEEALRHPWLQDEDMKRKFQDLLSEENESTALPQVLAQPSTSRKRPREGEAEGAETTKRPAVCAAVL

[4] = biological target: Cyclin-dependent kinase 1/cyclin B1 (Homo sapiens) (UniProt P06493+P14635); experiment: Inhibition of recombinant full-length human CDK1/cyclinB at 10 uM using histone H1 as substrate measured after 40 mins in presence of [gamma33P]ATP by scintillation counting method; type: protein-complex assay
[5] = test system: Serine/threonine-protein kinase TAO3 (Homo sapiens), Q9H2K8 [UNDEFINED MUTATION]; experiment: Inhibition of human TAO3 (1 to 411 residues) using myelin basic protein as substrate measured after 40 mins in presence of [gamma33P]ATP by scintillation counting method
[6] = biological target: Serine/threonine-protein kinase pim-1 (Homo sapiens) (UniProt P11309); experiment: Inhibition of recombinant full-length human Pim1 at 10 uM using KKRNRTLTV as substrate measured after 40 mins in presence of [gamma33P]ATP by scintillation counting method
[7] = test system: Proto-oncogene tyrosine-protein kinase receptor Ret (Homo sapiens), P07949 [V804M]; experiment: Inhibition of human Ret V804M mutant (658 to end residues) using KKKVSRSGLYRSPSMPENLNRPR as substrate measured after 40 mins in presence of [gamma33P]ATP by scintillation counting method
Proto-oncogene tyrosine-protein kinase receptor Ret (Homo sapiens), P07949 [V804M], sequence (P07949 whole entry V804M): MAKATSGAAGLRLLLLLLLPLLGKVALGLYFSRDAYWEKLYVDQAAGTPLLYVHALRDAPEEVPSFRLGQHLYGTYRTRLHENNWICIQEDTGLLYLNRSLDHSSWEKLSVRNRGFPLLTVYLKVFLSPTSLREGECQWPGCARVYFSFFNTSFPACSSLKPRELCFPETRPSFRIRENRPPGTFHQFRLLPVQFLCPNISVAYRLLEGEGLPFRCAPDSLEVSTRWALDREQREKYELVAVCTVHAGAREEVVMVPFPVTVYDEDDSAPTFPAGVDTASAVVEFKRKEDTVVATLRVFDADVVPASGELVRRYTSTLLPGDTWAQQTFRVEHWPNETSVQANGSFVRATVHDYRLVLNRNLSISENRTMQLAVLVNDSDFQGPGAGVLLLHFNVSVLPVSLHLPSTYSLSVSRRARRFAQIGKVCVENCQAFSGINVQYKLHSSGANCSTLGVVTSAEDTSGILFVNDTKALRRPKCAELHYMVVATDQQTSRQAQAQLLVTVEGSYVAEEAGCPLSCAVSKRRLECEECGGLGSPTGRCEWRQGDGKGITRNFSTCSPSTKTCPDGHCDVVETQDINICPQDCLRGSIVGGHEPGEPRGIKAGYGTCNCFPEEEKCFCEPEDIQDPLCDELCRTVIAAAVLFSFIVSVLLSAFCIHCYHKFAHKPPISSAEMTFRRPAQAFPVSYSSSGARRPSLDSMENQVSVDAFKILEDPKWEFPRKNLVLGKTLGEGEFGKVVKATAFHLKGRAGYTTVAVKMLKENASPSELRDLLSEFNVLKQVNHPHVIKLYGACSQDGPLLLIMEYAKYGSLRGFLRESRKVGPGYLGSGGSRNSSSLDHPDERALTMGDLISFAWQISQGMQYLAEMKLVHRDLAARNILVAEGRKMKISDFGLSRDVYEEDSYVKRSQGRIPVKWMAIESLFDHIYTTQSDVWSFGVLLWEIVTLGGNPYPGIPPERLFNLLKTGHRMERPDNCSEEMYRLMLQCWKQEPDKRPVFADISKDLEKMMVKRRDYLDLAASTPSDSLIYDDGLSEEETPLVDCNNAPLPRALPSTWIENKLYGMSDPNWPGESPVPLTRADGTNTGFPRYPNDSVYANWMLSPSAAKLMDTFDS
How it was run: (§2)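 Kinase panel of 422 kinases screened by Eurofins KinaseProfiler at a single test-compound concentration of 10 µM.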

[8] = test system: Mast/stem cell growth factor receptor Kit (Homo sapiens), P10721 [V654A]; experiment: Inhibition of recombinant human c-Kit V654A mutant (544 to end residues) at 10 uM using GGMEDIYFEFMGGKKK as substrate measured after 40 mins in presence of [gamma33P]ATP by scintillation counting method
Mast/stem cell growth factor receptor Kit (Homo sapiens), P10721 [V654A], sequence (P10721 whole entry V654A): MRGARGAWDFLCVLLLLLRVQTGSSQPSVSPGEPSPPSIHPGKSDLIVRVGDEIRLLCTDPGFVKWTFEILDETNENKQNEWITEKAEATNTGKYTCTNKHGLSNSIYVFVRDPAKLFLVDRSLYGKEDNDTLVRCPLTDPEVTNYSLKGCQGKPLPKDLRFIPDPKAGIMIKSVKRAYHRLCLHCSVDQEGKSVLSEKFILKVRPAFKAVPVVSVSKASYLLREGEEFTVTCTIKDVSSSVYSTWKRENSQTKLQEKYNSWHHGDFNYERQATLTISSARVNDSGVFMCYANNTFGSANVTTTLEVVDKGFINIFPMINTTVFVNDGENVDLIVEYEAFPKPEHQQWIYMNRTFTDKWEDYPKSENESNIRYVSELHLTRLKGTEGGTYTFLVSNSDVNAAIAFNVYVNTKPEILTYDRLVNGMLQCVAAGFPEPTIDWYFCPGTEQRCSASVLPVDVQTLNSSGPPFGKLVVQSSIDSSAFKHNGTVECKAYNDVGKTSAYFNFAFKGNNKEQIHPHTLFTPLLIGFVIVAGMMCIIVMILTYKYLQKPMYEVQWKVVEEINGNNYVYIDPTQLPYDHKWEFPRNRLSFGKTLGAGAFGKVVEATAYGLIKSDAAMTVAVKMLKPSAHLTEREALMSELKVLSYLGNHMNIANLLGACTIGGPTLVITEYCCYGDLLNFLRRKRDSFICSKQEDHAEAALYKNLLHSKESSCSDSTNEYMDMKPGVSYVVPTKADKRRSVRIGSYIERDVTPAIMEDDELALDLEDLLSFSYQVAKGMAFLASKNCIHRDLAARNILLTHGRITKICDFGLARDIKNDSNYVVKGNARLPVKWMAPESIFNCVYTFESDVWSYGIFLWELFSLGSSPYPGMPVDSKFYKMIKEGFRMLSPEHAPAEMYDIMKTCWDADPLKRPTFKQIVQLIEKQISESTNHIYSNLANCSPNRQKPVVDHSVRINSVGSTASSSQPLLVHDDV

[9] = biological target: Tyrosine-protein kinase Lyn (Mus musculus) (UniProt P25911); experiment: Inhibition of mouse Lyn at 10 uM
[10] = biological target: Ephrin type-A receptor 7 (Homo sapiens) (UniProt Q15375); experiment: Inhibition of recombinant human EphA7 (613 to 909 residues) at 10 uM using KTFCGTPEYLAPEVRREPRILSEEEQEMFRDFDYIADWC as substrate measured after 40 mins in presence of [gamma33P]ATP by scintillation counting method
Ephrin type-A receptor 7 (Homo sapiens), sequence (Q15375 28-998 limits assumed): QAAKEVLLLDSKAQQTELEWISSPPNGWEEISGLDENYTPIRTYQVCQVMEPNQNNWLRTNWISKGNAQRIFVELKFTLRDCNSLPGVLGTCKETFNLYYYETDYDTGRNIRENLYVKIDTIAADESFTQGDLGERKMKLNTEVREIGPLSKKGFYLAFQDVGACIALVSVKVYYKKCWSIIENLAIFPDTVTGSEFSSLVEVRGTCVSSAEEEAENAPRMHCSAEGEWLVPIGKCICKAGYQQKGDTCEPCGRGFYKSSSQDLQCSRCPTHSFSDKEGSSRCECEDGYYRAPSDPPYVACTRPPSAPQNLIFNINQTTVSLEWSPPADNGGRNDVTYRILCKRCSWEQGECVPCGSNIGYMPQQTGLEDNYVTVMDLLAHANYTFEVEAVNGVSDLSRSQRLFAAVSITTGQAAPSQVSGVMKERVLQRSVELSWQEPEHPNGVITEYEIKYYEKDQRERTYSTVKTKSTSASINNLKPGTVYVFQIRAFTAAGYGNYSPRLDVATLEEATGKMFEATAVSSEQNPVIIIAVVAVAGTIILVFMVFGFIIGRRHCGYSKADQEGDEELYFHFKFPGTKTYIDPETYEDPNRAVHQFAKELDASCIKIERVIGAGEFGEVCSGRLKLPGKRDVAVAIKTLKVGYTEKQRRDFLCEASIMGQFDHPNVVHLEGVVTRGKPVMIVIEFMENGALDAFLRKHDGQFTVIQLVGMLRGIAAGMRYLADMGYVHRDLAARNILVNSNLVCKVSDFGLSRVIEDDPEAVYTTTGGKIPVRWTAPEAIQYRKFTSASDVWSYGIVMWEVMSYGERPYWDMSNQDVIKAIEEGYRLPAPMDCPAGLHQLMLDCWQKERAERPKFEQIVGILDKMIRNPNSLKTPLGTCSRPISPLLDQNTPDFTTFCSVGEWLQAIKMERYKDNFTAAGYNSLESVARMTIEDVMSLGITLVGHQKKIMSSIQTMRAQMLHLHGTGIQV

Mus musculus = species on record: Mus musculus; experiment: Inhibition of full-length recombinant mouse BLK V421E mutant at 10 uM using poly(Glu, Tyr) 4:1 as substrate measured after 40 mins in presence of [gamma33P]ATP by scintillation counting method; how it was run: as §2
[11] = biological target: Ephrin type-B receptor 1 (Homo sapiens) (UniProt P54762); experiment: Inhibition of recombinant human EphB1 (564 to end residues) at 10 uM using KVEKIGEGTYGVVYK as substrate measured after 40 mins in presence of [gamma33P]ATP by scintillation counting method
[12] = biological target: Serine/threonine-protein kinase 16 (Homo sapiens) (UniProt O75716); experiment: Inhibition of human STK16 at 10 uM by radiometric method; how it was run: as §2
[13] = biological target: Inhibitor of nuclear factor kappa-B kinase subunit epsilon (Homo sapiens) (UniProt Q14164); experiment: Inhibition of recombinant full-length human IKKepsilon at 10 uM using casein as substrate measured after 40 mins in presence of [gamma33P]ATP by scintillation counting method
Homo sapiens [14] = species on record: Homo sapiens; experiment: Inhibition of human Ros V2262A mutant (1883 to end residues) using KKKSPGEYVNIEFG as substrate measured after 40 mins in presence of [gamma33P]ATP by scintillation counting method; how it was run: as §2
[15] = biological target: Vascular endothelial growth factor receptor 2 (Homo sapiens) (UniProt P35968); experiment: Inhibition of recombinant human KDR (790 to end residues) at 10 uM using myelin basic protein substrate measured after 40 mins in presence of [gamma33P]ATP by scintillation counting method
Vascular endothelial growth factor receptor 2 (Homo sapiens), sequence (P35968 whole entry): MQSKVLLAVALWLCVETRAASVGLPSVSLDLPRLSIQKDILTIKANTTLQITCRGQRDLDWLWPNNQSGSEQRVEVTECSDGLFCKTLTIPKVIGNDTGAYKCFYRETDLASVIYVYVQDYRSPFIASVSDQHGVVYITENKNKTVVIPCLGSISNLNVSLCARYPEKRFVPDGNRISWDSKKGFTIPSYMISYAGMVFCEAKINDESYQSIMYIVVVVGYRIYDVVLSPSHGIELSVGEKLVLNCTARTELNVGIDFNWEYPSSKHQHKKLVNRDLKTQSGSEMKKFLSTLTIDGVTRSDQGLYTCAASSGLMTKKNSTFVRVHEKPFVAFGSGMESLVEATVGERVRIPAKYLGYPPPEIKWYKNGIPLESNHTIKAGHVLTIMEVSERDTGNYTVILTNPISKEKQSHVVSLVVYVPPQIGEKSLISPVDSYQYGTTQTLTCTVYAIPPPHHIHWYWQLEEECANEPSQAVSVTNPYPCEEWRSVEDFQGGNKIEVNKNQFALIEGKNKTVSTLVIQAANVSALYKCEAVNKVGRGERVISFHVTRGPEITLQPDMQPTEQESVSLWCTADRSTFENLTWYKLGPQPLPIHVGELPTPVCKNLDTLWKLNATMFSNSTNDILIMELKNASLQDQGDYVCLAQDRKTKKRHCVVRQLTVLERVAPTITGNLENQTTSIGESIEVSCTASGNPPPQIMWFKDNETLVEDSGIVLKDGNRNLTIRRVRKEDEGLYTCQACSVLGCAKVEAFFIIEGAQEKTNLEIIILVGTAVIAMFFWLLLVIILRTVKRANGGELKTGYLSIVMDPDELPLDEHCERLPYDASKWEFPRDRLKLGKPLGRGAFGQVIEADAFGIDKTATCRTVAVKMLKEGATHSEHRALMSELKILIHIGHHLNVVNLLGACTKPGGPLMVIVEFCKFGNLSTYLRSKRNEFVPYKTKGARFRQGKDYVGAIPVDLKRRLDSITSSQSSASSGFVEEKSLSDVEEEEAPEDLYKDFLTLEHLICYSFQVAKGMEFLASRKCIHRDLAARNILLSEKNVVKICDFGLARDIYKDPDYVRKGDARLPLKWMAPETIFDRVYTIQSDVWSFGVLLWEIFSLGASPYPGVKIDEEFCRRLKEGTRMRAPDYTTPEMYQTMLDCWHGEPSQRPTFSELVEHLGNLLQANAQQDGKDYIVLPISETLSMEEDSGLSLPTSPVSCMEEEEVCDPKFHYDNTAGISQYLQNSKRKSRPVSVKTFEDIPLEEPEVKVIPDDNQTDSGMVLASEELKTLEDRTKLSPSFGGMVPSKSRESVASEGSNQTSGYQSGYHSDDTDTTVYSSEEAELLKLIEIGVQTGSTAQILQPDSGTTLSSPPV

[16] = biological target: Serine/threonine-protein kinase D2 (Homo sapiens) (UniProt Q9BZL6); experiment: Inhibition of recombinant full-length human PKD2 at 10 uM using KKLNRTLSVA as substrate measured after 40 mins in presence of [gamma33P]ATP by scintillation counting method
[17] = biological target: Phosphatidylinositol 5-phosphate 4-kinase type-2 alpha (Homo sapiens) (UniProt P48426); experiment: Inhibition of recombinant full-length human PIP4K2alpha at 10 uM using phosphatidylinositol 5-phosphate as substrate measured after 40 mins by HTRF assay
[18] = biological target: Bromodomain-containing protein 2 (Homo sapiens) (UniProt P25440); experiment: Binding affinity to human partial length BRD2 bromodomain 2 isoform 1 (E348 to D455 residues) expressed in bacterial expression system at 1 uM by BROMOscan assay; how it was run: as §1
[19] = biological target: Cyclin-dependent kinase 2/cyclin E1 (Homo sapiens) (UniProt P24864+P24941); experiment: Inhibition of recombinant full-length human CDK2/cyclinE at 10 uM using histone H1 as substrate measured after 40 mins in presence of [gamma33P]ATP by scintillation counting method; type: protein-complex assay
[20] = biological target: CDK3/Cyclin E (Homo sapiens) (UniProt P24864+Q00526); experiment: Inhibition of recombinant full-length human CDK3/cyclinE at 10 uM using histone H1 as substrate measured after 40 mins in presence of [gamma33P]ATP by scintillation counting method; type: protein-complex assay
Homo sapiens [21] = species on record: Homo sapiens; experiment: Inhibition of human activated Tec F514V mutant (174 to end residues) using EFPIYDFLPAKKK as substrate measured after 40 mins in presence of [gamma33P]ATP by scintillation counting method
[22] = biological target: Tyrosine-protein kinase Fes/Fps (Homo sapiens) (UniProt P07332); experiment: Inhibition of recombinant human FES (2 to end residues) at 10 uM using poly(Glu, Tyr) 4:1 as substrate measured after 40 mins in presence of [gamma33P]ATP by scintillation counting method

CN1C[C@H](Nc2nc3cc[nH]c3c(=O)n2C)C[C@H](c2ccc3c(c2)OCCO3)C1
inactive: Activity [1] | inhibition [2] | inhibition [3] | inhibition [4] | inhibition [5] | inhibition [6] | inhibition [7] | inhibition [8] | inhibition [9] | inhibition [10] | inhibition (Mus musculus) | inhibition [11] | inhibition [12] | inhibition [13] | inhibition (Homo sapiens [14]) | inhibition [15] | inhibition [16] | inhibition [17] | Activity [18] | inhibition [19] | inhibition [20] | inhibition (Homo sapiens [21]) | inhibition [22]
